Assay results from ChEMBL document CHEMBL3352563, “Design, synthesis and molecular docking of substituted 3-hydrazinyl-3-oxo-propanamides as anti-tubercular agents” (Bioorg Med Chem Lett, 2014).
≈ marks a conversion by molar mass, not a printed value.

Tests used:
[1] = test system: Mycobacterium tuberculosis; assay: Anti-tubercular activity against Mycobacterium tuberculosis H37Rv by resazurin microtitre assay; assay type: functional
Summary of the method: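 Value is the minimum inhibitory concentration (MIC) found by the resazurin microtitre (REMA) method.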

[2] = biological target: T1, Serine/threonine-protein kinase PknB (Mycobacterium tuberculosis, UniProt P9WI81); assay: Inhibition of Mycobacterium tuberculosis PknB
T1 sequence (P9WI81 whole entry): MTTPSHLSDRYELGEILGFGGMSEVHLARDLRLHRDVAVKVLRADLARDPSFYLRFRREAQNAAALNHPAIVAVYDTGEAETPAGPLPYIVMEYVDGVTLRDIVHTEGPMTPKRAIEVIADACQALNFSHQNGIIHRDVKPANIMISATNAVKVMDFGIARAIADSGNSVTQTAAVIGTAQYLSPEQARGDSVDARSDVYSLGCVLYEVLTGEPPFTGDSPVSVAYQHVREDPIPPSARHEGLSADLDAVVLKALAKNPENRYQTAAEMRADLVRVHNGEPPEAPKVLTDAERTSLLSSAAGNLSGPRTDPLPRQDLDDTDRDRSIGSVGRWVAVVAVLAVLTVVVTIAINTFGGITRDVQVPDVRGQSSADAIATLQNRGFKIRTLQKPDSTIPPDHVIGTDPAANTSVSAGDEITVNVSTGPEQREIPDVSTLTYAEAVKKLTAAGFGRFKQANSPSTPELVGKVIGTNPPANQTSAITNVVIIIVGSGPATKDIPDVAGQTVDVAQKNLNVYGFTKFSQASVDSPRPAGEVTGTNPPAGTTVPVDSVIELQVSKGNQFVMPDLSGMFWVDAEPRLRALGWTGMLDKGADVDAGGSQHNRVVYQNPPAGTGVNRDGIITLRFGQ

| Structure (SMILES) | MIC [1] | Ki [2] |
| --- | --- | --- |
| NNC(=O)CC(=O)Nc1ccc(C(=O)O)cc1 | 12.5 µg/mL (≈ 52.7 µM) | 3.86 µM |
| NNC(=O)CC(=O)Nc1ccc(F)c(Cl)c1 | 50 µg/mL (≈ 204 µM) | 3.53 µM |
| NNC(=O)CC(=O)Nc1ccccc1[N+](=O)[O-] | > 100 µg/mL | 22.9 µM |
| NNC(=O)CC(=O)Nc1cccc([N+](=O)[O-])c1 | > 100 µg/mL | 12.5 µM |
| NNC(=O)CC(=O)Nc1ccc([N+](=O)[O-])cc1 | > 100 µg/mL | 10.8 µM |
| NNC(=O)CC(=O)Nc1ccc([N+](=O)[O-])cc1[N+](=O)[O-] | > 100 µg/mL | 6.38 µM |
| NNC(=O)CC(=O)Nc1cc(Cl)cc(Cl)c1 | > 100 µg/mL | 7.68 µM |
| NNC(=O)CC(=O)Nc1ccc(Cl)c(Cl)c1 | > 100 µg/mL | 9.21 µM |
| COc1ccc(OC)c(NC(=O)CC(=O)NN)c1 | > 100 µg/mL | 7.01 µM |
| COc1ccc(NC(=O)CC(=O)NN)c(OC)c1 | > 100 µg/mL | 5.25 µM |
| CCN(CC)c1ccc(NC(=O)CC(=O)NN)cc1 | 100 µg/mL (≈ 378 µM) | 13.1 µM |
| CCCCc1ccc(NC(=O)CC(=O)NN)cc1 | 12.5 µg/mL (≈ 50.1 µM) | 26.5 µM |
| CCCc1ccc(NC(=O)CC(=O)NN)cc1 | 12.5 µg/mL (≈ 53.1 µM) | 9.04 µM |
| NNC(=O)CC(=O)Nc1ccc(S(=O)(=O)O)cc1 | 50 µg/mL (≈ 183 µM) | 7.59 µM |
| NNC(=O)CC(=O)Nc1ccccc1C(=O)O | 50 µg/mL (≈ 211 µM) | 7.32 µM |
| NNC(=O)CC(=O)NCc1ccco1 | > 100 µg/mL | 18.5 µM |
| NNC(=O)c1ccncc1 [ISONIAZID] | 0.02 µg/mL (≈ 0.146 µM) |  |
| CO[C@H]1/C=C/O[C@@]2(C)Oc3c(C)c(O)c4c(O)c(c(/C=N/N5CCN(C)CC5)c(O)c4c3C2=O)NC(=O)/C(C)=C\C=C\[C@H](C)[C@H](O)[C@@H](C)[C@@H](O)[C@@H](C)[C@H](OC(C)=O)[C@@H]1C [RIFAMPIN] | 0.01 µg/mL (≈ 0.0122 µM) |  |
